Calls of active or inactive are those of the source. No cut-off for these calls is given here.
Key:
[1] = target: Serine/threonine-protein kinase MARK1 (Homo sapiens) (UniProt Q9P0L2); test: Inhibition of recombinant human N-terminal His6-tagged MARK1 (2 to 795 residues) expressed in baculovirus infected Sf21 cells at 1 uM using KKKVSRSGLYRSPSMPENLNRPR as substrate incubated for 30 mins in presence of [gamma-33P]ATP by filter binding method
In short: (§1)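 Screened at the International Centre for Protein Kinase Profiling against a 140-kinase panel, with inhibitor at 0.1 or 1 μM; activity expressed as percentage of DMSO control reactions, mean of triplicate reactions.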

[2] = target: MAP/microtubule affinity-regulating kinase 3 (Homo sapiens) (UniProt P27448); test: Inhibition of recombinant human N-terminal His6-tagged MARK3 (2 to 729 residues) expressed in baculovirus infected Sf21 cells at 1 uM using CHKtide as substrate incubated for 30 mins in presence of [gamma-33P]ATP by filter binding method; in short: as §1
[3] = target: NUAK family SNF1-like kinase 2 (Homo sapiens) (UniProt Q9H093); test: Inhibition of GST-tagged NUAK2 (unknown origin) expressed in HEK293 cells using ALNRTSSDSALHRRR as substrate incubated for 30 mins in presence of [gamma-32P]-ATP by Cerenkov counting method; type: cell-based
NUAK family SNF1-like kinase 2 (Homo sapiens), sequence (Q9H093 whole entry): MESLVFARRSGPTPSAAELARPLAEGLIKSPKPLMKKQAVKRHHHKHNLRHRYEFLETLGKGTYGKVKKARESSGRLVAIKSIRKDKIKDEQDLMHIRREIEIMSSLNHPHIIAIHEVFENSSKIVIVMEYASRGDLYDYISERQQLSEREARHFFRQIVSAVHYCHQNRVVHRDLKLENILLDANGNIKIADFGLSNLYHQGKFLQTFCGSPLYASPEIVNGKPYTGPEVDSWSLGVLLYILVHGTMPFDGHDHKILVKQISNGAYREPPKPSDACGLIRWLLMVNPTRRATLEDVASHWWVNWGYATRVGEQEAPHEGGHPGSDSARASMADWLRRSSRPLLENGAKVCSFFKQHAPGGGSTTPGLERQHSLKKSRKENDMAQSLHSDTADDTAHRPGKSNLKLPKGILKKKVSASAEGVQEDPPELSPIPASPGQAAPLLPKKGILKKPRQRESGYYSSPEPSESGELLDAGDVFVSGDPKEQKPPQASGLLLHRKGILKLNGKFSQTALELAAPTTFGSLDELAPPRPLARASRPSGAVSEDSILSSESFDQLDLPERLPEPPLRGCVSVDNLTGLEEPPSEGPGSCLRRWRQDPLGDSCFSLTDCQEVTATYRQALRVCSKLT
In short: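 GST–NUAK2 purified on glutathione–Sepharose from HEK-293 cells 36–48 h after transient transfection; 100 ng enzyme in 50 mM Tris/HCl pH 7.5, 0.1 mM EGTA, 10 mM magnesium acetate, 200 μM Sakamototide, 0.1 mM [γ-32P]ATP, inhibitor in DMSO; 30 min at 30 °C, stopped with 25 mM EDTA, spotted on P81, Cerenkov counted; triplicate; IC50 by non-linear regression versus DMSO control.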

[4] = target: T1, NUAK family SNF1-like kinase 1 (Homo sapiens) (UniProt O60285); test: Inhibition of NUAK1 in HEK293 cells assessed as reduction in MYPT1 phosphorylation at Ser445 residue at 0.1 to 10 uM incubated for 16 hrs by immunoblot analysis; type: cell-based; conditions: dose 0.1-10 µM
T1 sequence (whole entry): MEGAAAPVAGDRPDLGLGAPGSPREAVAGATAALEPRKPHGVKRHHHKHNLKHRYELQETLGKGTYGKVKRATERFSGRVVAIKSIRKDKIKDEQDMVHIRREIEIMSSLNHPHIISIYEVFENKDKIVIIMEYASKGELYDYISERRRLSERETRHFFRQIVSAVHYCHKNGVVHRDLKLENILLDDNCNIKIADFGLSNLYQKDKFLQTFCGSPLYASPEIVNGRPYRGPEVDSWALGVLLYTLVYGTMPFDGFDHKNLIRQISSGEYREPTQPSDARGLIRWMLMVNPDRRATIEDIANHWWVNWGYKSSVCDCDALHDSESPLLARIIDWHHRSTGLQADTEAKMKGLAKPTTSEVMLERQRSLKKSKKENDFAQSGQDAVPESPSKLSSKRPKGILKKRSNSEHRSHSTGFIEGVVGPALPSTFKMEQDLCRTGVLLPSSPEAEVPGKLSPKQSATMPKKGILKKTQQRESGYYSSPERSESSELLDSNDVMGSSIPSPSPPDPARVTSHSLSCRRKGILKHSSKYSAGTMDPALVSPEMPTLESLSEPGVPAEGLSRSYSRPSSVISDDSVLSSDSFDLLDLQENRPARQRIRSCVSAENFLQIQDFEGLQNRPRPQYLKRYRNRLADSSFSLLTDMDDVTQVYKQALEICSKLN
In short: (§2)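 HEK-293 cells exposed to inhibitor or DMSO for 16 h; medium replaced by EDTA-PBS dissociation buffer with the same inhibitor concentration to induce detachment (gentle tapping, 70 g, 3 min); cells lysed at once; MYPT1 immunoprecipitated from 0.5 mg lysate, blotted for p-Ser445 and total MYPT1; repeated three times.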

[5] = target: Serine/threonine-protein kinase BRSK1 (Homo sapiens) (UniProt Q8TDC3); test: Inhibition of recombinant human N-terminal His6-tagged BRSK1 (2 to 778 residues) expressed in baculovirus infected Sf21 cells at 1 uM using KKLNRTLSFAEPG as substrate incubated for 30 mins in presence of [gamma-33P]ATP by filter binding method; in short: as §1
Serine/threonine-protein kinase BRSK1 (Homo sapiens), sequence (Q8TDC3 whole entry, the tested form may be a part): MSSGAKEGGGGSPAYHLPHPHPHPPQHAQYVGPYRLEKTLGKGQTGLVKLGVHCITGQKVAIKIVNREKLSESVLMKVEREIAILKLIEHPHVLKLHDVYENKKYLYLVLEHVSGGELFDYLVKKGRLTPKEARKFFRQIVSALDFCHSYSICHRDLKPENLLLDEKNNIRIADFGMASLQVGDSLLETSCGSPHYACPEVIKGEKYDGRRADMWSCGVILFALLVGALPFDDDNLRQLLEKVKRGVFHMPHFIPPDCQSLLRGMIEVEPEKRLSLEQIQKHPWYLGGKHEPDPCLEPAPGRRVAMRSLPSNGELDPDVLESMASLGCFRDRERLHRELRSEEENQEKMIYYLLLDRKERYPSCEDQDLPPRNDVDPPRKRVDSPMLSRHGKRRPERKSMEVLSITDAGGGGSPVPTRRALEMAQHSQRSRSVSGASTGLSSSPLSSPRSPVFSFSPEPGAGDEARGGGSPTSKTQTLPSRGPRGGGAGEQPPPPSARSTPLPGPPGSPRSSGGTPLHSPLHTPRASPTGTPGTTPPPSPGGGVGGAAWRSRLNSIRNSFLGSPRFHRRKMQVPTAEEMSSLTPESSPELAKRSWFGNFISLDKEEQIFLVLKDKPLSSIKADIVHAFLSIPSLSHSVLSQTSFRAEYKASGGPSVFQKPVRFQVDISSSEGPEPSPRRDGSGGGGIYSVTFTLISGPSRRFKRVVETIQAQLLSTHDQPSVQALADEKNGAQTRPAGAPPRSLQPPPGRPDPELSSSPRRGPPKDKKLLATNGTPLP

[6] = target: Aurora kinase B (Homo sapiens) (UniProt Q96GD4); test: Inhibition of recombinant human N-terminal His6-tagged Aurora B (1 to 344 residues) expressed in Escherichia coli at 1 uM using LRRLSLGLRRLSLGLRRLSLGLRRLSLG as substrate incubated for 30 mins in presence of [gamma-33P]ATP by filter binding method; in short: as §1
Aurora kinase B (Homo sapiens), sequence (Q96GD4 whole entry, the tested form may be a part): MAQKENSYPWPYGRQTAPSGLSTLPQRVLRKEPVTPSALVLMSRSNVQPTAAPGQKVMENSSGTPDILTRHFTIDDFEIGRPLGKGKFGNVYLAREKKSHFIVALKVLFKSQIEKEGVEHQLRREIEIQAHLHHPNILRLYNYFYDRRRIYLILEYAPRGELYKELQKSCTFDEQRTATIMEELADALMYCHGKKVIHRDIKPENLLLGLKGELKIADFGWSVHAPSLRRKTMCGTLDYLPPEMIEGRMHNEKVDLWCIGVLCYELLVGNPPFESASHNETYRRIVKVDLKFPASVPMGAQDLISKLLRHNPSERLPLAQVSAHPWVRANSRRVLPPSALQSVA

[7] = target: Tyrosine-protein kinase ABL1 (Homo sapiens) (UniProt P00519); test: Inhibition of recombinant human N-terminal GST-tagged ABL (118 to 535 residues) expressed in Escherichia coli co-expressed with His-tagged YopH at 1 uM using EAIYAAPFAKKK as substrate incubated for 30 mins in presence of [gamma-33P]ATP by filter binding method
Tyrosine-protein kinase ABL1 (Homo sapiens), sequence (P00519 whole entry, the tested form may be a part): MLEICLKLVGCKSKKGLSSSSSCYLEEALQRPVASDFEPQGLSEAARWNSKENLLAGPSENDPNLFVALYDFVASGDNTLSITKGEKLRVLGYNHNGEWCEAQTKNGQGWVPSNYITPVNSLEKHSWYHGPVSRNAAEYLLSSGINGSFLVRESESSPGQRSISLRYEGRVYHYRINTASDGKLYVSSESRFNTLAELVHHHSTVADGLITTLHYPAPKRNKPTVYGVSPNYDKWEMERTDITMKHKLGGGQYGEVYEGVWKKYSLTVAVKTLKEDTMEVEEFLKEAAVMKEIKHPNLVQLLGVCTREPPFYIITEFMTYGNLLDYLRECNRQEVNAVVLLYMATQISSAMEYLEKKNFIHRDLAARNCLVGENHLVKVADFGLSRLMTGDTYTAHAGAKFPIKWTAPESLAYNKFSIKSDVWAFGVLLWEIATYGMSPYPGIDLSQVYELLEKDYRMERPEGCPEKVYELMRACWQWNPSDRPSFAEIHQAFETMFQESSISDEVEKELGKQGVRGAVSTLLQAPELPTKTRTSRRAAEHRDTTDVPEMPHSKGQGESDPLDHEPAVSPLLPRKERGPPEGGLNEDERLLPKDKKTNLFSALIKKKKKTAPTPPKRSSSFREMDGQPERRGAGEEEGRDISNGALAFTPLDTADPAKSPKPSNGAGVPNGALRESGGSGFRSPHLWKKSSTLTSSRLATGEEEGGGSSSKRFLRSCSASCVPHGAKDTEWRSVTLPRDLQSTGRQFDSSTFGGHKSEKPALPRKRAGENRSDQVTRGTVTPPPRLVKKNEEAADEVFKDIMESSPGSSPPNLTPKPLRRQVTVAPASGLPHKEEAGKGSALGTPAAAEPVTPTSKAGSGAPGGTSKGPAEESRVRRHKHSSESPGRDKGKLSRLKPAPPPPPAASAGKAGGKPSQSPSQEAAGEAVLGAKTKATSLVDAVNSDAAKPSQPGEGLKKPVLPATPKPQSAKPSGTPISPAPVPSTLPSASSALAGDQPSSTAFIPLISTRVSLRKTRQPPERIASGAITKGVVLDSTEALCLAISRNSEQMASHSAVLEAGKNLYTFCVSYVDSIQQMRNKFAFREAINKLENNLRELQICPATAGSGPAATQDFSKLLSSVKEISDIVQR
In short: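 Run within a 140-kinase specificity panel at the International Centre for Protein Kinase Profiling. Compounds were dissolved in DMSO and tested in vitro at 0.1 or 1 μM. Activity is expressed as percentage of kinase activity in DMSO control reactions, as the mean ± S.D. of triplicate reactions.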

[8] = target: T2, Aurora kinase A (Homo sapiens) (UniProt O14965); test: Inhibition of recombinant human N-terminal Hi6-tagged Aurora A (2 to 403 residues) expressed in Escherichia coli 1 uM using LRRLSLGLRRLSLGLRRLSLGLRRLSLG as substrate incubated for 30 mins in presence of [gamma-33P]ATP by filter binding method; in short: as §1
T2 sequence (whole entry): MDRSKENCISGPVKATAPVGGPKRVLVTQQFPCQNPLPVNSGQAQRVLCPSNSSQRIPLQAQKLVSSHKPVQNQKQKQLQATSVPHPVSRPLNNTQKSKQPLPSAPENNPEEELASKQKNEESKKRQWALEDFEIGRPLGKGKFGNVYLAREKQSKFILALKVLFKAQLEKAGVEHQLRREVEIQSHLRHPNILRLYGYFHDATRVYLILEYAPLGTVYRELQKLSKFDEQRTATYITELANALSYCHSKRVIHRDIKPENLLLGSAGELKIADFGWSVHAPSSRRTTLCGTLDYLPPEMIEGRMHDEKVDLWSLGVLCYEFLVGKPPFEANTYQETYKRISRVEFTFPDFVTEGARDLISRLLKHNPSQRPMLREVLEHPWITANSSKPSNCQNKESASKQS

[9] = target: AMPK alpha1/beta2/gamma1 (Homo sapiens) (UniProt O43741+P54619+Q13131); test: Inhibition of recombinant N-terminal His6-tagged human AMPKalpha1 (11 to 559 residues)/AMPKbeta2 (1 to 272 residues)/AMPKgamma1 (1 to 331 residues) expressed in baculovirus infected Sf21 cells at 1 uM using SAMS as substrate incubated for 30 mins in presence of [gamma-33P]ATP by filter binding method; in short: as §1
[10] = target: Tyrosine-protein kinase JAK2 (Homo sapiens) (UniProt O60674); test: Inhibition of JAK2 (unknown origin) activity at 1 uM relative to control; in short: as §1
Tyrosine-protein kinase JAK2 (Homo sapiens), sequence (O60674 whole entry): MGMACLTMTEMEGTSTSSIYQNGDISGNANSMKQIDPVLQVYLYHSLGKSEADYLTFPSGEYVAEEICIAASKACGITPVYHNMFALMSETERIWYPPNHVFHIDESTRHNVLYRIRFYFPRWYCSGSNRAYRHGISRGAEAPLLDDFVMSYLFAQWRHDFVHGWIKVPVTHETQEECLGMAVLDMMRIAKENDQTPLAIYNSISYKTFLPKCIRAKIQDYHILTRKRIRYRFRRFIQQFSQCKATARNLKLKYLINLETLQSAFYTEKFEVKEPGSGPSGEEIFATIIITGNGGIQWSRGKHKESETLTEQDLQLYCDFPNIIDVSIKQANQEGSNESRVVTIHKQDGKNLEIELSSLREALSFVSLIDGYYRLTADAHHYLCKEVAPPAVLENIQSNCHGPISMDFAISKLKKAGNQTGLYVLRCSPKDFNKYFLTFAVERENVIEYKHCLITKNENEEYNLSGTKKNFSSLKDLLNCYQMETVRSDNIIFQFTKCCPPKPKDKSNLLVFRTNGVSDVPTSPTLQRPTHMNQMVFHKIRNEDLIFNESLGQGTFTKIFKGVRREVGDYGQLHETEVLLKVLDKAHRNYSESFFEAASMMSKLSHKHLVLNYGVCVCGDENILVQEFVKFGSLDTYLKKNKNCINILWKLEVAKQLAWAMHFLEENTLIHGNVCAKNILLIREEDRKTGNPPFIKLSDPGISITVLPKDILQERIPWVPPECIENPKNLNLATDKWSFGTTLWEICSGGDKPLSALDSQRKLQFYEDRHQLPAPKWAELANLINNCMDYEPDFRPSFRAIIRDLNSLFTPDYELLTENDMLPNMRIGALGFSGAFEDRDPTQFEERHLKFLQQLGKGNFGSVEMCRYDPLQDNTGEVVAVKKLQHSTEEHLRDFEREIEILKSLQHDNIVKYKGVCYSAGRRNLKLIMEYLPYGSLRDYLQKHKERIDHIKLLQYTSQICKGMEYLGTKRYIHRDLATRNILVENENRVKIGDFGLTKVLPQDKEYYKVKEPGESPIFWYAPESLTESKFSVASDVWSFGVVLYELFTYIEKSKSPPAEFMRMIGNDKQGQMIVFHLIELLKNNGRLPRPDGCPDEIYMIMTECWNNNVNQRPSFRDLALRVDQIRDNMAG

[11] = system: U2OS; test: Inhibition of cell invasion in human U2OS cells at 10 uM incubated for 16 hrs by matrigel based transwell assay; type: functional
In short: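 Growth-factor-reduced Matrigel Transwell invasion: U2OS cells serum-deprived 2 h, detached, 2.5×10^5 cells in DMEM/1% BSA added to upper chambers in triplicate, DMEM/10% FBS as chemoattractant below; 16 h at 37 °C, 5% CO2 with or without 10 μM inhibitor in both compartments; cells on lower filter face fixed, stained, imaged ×10 and counted; mean ± S.D.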

[12] = target: T1, NUAK family SNF1-like kinase 1 (Homo sapiens); test: Inhibition of NUAK1 (unknown origin) expressed in HEK293 cells assessed as reduction in MYPT1 phosphorylation at Ser445 residue at 30 uM incubated for 16 hrs by immunoblot analysis; type: cell-based
In short: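 HEK-293 Flp/In T-Rex cells stably expressing HA–NUAK1 or HA–NUAK1[A195T] (doxycycline 0.1 μg/ml, 16–24 h to induce) treated with inhibitor 16 h, then detached in EDTA-PBS dissociation buffer containing the same inhibitor concentration, tapped and spun 70 g 3 min; lysed, endogenous MYPT1 immunoprecipitated from 0.5 mg lysate and immunoblotted for p-Ser445 and total MYPT1; three separate experiments.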

[13] = target: T1, NUAK family SNF1-like kinase 1 (Homo sapiens); test: Inhibition of NUAK1 in HEK293 cells assessed as reduction in MYPT1 phosphorylation at Ser445 residue at 10 uM incubated for 16 hrs by immunoblot analysis; type: cell-based; in short: as §2
[14] = system: MEF; test: Inhibition of NUAK1 in NUAK1+/+ MEF cells assessed as reduction in MYPT1 phosphorylation at Ser445 residues at 10 uM after 16 hrs by immunoblot analysis; type: cell-based; conditions: Mus musculus
In short: (§3)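 U2OS cells or NUAK1+/+ MEFs treated with or without 10 μM inhibitor for 16 h, then 20 min in EDTA-PBS dissociation buffer with 10 μM inhibitor or DMSO; detached by tapping and 70 g 3 min spin, lysed immediately and immunoblotted for MYPT1 p-Ser445; three separate experiments.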

[15] = system: MEF; test: Inhibition of cell migration in NUAK1+/+ MEF cells at 10 uM pre incubated for 1 hr followed by overnight incubation and measured after 15 to 20 hrs by microscopic based wound healing assay; type: functional; conditions: Mus musculus
In short: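 Wound healing: equal MEF numbers loaded into both chambers of inserts with a 500 μm gap, inhibitor (10 μM) added 1 h before; after overnight at 37 °C, 5% CO2 insert removed and gap closure filmed by time-lapse microscopy every 2 min over 15–20 h; triplicate.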

[16] = target: High affinity nerve growth factor receptor (Homo sapiens) (UniProt P04629); test: Inhibition of recombinant human N-terminal His6-tagged TrkA (441 to 760 residues) expressed in baculovirus infected Sf21 cells assessed as remaining activity at 1 uM using Poly(Glu,Tyr) as substrate incubated for 30 mins in presence of [gamma-33P]ATP by filter binding method relative to control; in short: as §1
[17] = target: T1, NUAK family SNF1-like kinase 1 (Homo sapiens); test: Inhibition of NUAK1 in human U2OS cells assessed as reduction in MYPT1 phosphorylation at Ser445 residues at 10 uM after 16 hrs by immunoblot analysis; type: cell-based; in short: as §3
[18] = system: MEF; test: Antiproliferative activity against NUAK1+/+ MEF cells assessed as reduction in cell viability at 10 uM after 5 days by CellTiter 96 non-radioactive cell proliferation assay; type: functional, cell-based; conditions: Mus musculus, time 5.0 day
In short: (§4)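 Colorimetric CellTiter 96 AQueous proliferation assay in 96-well format; 2000 cells/well seeded for U2OS, 3000 cells/well for MEFs; grown 5 days with or without 10 μM inhibitor; run in triplicate. Inhibitors dissolved in DMSO, final DMSO in medium ≤1%. MEFs cultured in DMEM/10% FBS, glutamine, non-essential amino acids, sodium pyruvate.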

[19] = system: U2OS; test: Antiproliferative activity against human U2OS cells assessed as reduction in cell viability at 10 uM after 5 days by CellTiter 96 non-radioactive cell proliferation assay; type: functional, cell-based; conditions: time 5.0 day; in short: as §4

Serine/threonine-protein kinase MARK1 (Homo sapiens), sequence (Q9P0L2 whole entry, looked up, the tested form may be a part): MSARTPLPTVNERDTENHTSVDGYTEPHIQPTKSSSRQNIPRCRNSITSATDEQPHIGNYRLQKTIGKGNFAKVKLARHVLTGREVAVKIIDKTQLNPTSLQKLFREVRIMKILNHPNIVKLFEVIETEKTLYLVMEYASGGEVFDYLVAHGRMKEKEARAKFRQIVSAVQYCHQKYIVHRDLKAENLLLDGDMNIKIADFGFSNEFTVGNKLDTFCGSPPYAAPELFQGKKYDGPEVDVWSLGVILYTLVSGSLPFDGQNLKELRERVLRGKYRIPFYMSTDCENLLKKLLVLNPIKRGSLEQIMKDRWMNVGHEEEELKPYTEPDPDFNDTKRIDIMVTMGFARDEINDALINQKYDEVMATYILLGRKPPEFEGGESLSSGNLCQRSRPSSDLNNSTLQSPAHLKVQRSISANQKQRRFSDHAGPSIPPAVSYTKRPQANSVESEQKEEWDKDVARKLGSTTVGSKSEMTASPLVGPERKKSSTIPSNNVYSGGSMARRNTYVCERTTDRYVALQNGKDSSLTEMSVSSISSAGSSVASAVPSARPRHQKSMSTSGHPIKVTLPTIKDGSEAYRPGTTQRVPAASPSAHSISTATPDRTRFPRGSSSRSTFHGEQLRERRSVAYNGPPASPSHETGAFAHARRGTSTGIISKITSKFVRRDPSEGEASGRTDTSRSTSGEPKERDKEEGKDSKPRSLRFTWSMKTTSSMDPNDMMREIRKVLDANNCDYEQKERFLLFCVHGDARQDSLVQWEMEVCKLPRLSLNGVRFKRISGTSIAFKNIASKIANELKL

| SMILES | inhibition [1] | inhibition [2] | inhibition [3] | inhibition [4] | inhibition [5] | inhibition [6] | inhibition [7] | inhibition [8] | inhibition [9] | inhibition [10] | inhibition [11] | inhibition [12] | inhibition [13] | inhibition [14] | inhibition [15] | Activity [16] | inhibition [17] | inhibition [18] | inhibition [19] |
| --- | --- | --- | --- | --- | --- | --- | --- | --- | --- | --- | --- | --- | --- | --- | --- | --- | --- | --- | --- |
| CN1C(=O)c2ccccc2N(C)c2nc(Nc3cnn(C4CCNCC4)c3)ncc21 | Active | Active | inactive | Active | Active | Active | Active | Active | Active | Active |  |  |  |  |  |  |  |  |  |
| Cc1nc(Nc2cnn(C3CCNCC3)c2)nc2c1N(C)C(=O)c1cc3ccccc3cc1N2C |  |  |  |  |  |  |  |  |  |  | Active | Active | Active | Active | Active | 82% | Active | Active | Active |
| CN1C(=O)c2cc3ccccc3cc2N(C)c2nc(Nc3cnn(C4CCNCC4)c3)ncc21 |  |  | inactive | Active |  | Active | Active | Active |  | Active |  |  |  |  |  |  |  |  |  |

— ChEMBL document CHEMBL5705897, “Characterization of WZ4003 and HTH-01-015 as selective inhibitors of the LKB1-tumour-suppressor-activated NUAK kinases” (Biochem J, 2014)
